According to ChEMBL document CHEMBL4819061, “New bioactive 5-arylcarboximidamidopyrazolo[3,4-c]pyridines: Synthesis, cytotoxic activity, mechanistic investigation and structure-activity relationships” (Eur J Med Chem, 2021):
Activity calls are given as the source filed them. The calls are words filed in the database; no cut-off is given here.

Tests used:
PC-3 = test: Cytotoxicity against human PC-3 cells assessed as reduction in cell viability incubated for 72 hrs by MTT assay; type: functional, cell-based; details: PC-3, 72 h
How it was run: (§1)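 Cancer lines (MDA-MB-231, HT-1080, PC-3) were grown in DMEM with 10% FBS and penicillin/streptomycin at 37 °C in 5% CO₂. About 5000 cells/well adhered overnight, then serial compound dilutions were added for 72 h, with matching DMSO dilutions (0.5–0.0008% v/v) as controls. MTT (1 mg/ml final, serum-free phenol-red-free DMEM) ran 4 h, was solubilised in 2-propanol, and OD read at 550 nm (ref 690). IC50 is the concentration halving OD versus untreated, mean of three independent experiments.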

HT-1080 [1] = test: Cytotoxicity against human HT-1080 cells assessed as reduction in cell viability incubated for 72 hrs by MTT assay; type: functional, cell-based; details: HT-1080, 72 h; how it was run: as §1
HT-1080 [2] = test: Inhibition of ERK phosphorylation in human HT-1080 cells at 20 uM after 15 mins by Western blotting analysis
HT-1080 [3] = test: Induction of cell cycle arrest in human HT1080 cells assessed as accumulation at S phase at 2 uM incubated for 24 hrs by RNase/PI staining based flow cytometric analysis (reference value: 19.59 %); type: functional
HT-1080 [4] = test: Induction of cell cycle arrest in human HT1080 cells assessed as accumulation at G0/G1 phase at 2 uM incubated for 24 hrs by RNase/PI staining based flow cytometric analysis (reference value: 32.86 %); type: functional
[5] = target: RAC-alpha serine/threonine-protein kinase (Homo sapiens) (UniProt P31749); test: Inhibition of AKT phosphorylation at Ser473 residue in human HT-1080 cells at 20 uM after 15 mins by Western blotting analysis; details: time 15.0 mins
HT-1080 [6] = test: Induction of cell cycle arrest in human HT1080 cells assessed as accumulation at G2/M phase at 2 uM incubated for 24 hrs by RNase/PI staining based flow cytometric analysis (reference value: 47.55 %); type: functional
[7] = target: MAP kinase p38 (Homo sapiens) (UniProt O15264+Q15759+Q16539+P53778); test: Induction of p38 MAPK phosphorylation in human HT-1080 cells at 20 uM after 15 mins by Western blotting analysis
HT-1080 [8] = test: Induction of cell cycle arrest in human HT1080 cells assessed as accumulation at sub-diploid phase at 2 uM incubated for 24 hrs by RNase/PI staining based flow cytometric analysis (reference value: 5.36 %); type: functional
HT-1080 [9] = test: Induction of apoptosis in human HT-1080 cells assessed as increase in PARP cleavage at 2 uM after 24 hrs by Western blotting analysis
AG1523 = test: Cytotoxicity against human AG01523 cells assessed as reduction in cell viability incubated for 72 hrs by MTT assay; type: cell-based; details: AG1523, 72 h
MDA-MB-231 = test: Cytotoxicity against human MDA-MB-231 cells assessed as reduction in cell viability incubated for 72 hrs by MTT assay; type: functional, cell-based; details: MDA-MB-231, 72 h; how it was run: as §1

Chain of RAC-alpha serine/threonine-protein kinase (Homo sapiens) (P31749 whole entry): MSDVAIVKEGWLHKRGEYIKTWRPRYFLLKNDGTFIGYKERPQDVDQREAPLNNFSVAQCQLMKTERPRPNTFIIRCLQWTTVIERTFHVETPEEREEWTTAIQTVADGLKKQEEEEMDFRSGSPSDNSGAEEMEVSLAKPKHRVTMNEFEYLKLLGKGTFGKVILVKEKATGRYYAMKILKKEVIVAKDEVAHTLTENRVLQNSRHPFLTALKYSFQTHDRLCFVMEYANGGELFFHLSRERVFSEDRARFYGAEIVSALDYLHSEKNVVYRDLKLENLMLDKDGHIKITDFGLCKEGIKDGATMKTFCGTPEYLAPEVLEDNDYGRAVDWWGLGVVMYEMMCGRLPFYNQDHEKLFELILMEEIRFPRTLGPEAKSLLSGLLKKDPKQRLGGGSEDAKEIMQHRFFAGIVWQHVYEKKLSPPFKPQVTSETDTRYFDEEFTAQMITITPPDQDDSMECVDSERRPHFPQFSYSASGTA

inhibition [5] | Activity [7] | Compound | IC50 (PC-3) | IC50 (HT-1080 [1]) | inhibition (HT-1080 [2]) | Activity (HT-1080 [3]) | Percentage of cells in G0/G1 phase (HT-1080 [4]) | Activity (HT-1080 [6]) | Percent of cells in sub-diploid (sub-G1) phase (HT-1080 [8]) | Activity (HT-1080 [9]) | IC50 (AG1523) | IC50 (MDA-MB-231)
Active | Active | COc1ccc(Cn2nc(-c3ccccc3)c3cc(C(=N)Nc4ccc(N5CCN(C)CC5)cc4)nc(Nc4cc(OC)c(OC)c(OC)c4)c32)cc1 | 1.24 µM | 1.2 µM | Active | 64.04% | 26.67% | 9.29% | 27.79% | Active | 1.81 µM | 0.89 µM
– | Active | N=C(Nc1ccccc1)c1cc2c(-c3ccccc3)n[nH]c2c(NC2CCCCC2)n1 | 1.73 µM | 0.85 µM | – | 16.48% | 40.23% | 43.29% | 8.27% | Active | 4.19 µM | 1.71 µM
100% | Active | CN1CCN(c2ccc(NC(=N)c3cc4c(-c5ccccc5)n[nH]c4c(NC4CCCCC4)n3)cc2)CC1 | 4.63 µM | 0.65 µM | Active | 14.37% | 43.78% | 41.85% | 13.49% | Active | 12.3 µM | 1.5 µM
